Source: ChEMBL document CHEMBL4330096, “Discovery of potent and selective 5-azaindazole inhibitors of leucine-rich repeat kinase 2 (LRRK2) - Part 1” (Bioorg Med Chem Lett, 2019)

Key:
[1] = target: Tyrosine-protein kinase Lck (Homo sapiens) (UniProt P06239); test: Inhibition of Lck (unknown origin) at 10 uM relative to control
Summary of the method: (§1)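 Single-point screen of each compound against a panel of 59 protein kinases, at 1 or 10 μM. The panel data are also summarised as a rescaled geometric mean selectivity score.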

[2] = target: T1, Inhibitor of nuclear factor kappa-B kinase subunit beta (Homo sapiens) (UniProt O14920); test: Inhibition of IKKb (unknown origin) at 10 uM relative to control; summary of the method: as §1
T1 sequence (whole entry): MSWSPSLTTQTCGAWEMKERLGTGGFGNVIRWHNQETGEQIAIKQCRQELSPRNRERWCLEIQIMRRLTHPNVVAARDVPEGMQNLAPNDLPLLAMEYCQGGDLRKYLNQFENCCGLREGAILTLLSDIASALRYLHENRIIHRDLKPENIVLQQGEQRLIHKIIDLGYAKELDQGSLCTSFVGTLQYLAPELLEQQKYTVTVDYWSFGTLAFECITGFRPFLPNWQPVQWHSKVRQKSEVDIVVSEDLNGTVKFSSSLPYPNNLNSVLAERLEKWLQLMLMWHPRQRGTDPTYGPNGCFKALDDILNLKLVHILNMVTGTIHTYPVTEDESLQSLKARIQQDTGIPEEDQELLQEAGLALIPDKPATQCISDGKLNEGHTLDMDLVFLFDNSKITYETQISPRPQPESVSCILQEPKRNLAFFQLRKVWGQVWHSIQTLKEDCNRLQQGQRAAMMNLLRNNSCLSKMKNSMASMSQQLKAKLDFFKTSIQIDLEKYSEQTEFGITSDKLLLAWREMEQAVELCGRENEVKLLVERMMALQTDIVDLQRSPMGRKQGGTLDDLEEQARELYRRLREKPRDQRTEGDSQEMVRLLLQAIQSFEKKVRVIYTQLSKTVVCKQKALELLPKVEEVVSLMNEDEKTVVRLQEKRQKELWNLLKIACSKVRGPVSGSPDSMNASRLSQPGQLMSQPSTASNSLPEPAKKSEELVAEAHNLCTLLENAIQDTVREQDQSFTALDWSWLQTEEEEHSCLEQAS

[3] = target: T2, MAP kinase-activated protein kinase 5 (Homo sapiens) (UniProt Q8IW41); test: Inhibition of PRAK (unknown origin) at 10 uM relative to control
T2 sequence (whole entry): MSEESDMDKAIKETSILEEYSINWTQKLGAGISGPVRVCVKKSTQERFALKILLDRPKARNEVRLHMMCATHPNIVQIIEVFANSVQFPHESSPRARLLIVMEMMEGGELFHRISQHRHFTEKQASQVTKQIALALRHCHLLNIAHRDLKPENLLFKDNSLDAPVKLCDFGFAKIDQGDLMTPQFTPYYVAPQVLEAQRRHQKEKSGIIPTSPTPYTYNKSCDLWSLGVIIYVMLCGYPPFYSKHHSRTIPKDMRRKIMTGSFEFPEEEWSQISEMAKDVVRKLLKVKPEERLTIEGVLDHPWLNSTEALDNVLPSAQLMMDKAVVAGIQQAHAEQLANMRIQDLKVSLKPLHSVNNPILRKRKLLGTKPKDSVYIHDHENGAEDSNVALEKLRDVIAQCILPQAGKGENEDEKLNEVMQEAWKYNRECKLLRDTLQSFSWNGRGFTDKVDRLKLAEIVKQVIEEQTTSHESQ
Summary of the method: (§2)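 Single-concentration screen of each compound against a 59-protein-kinase panel, run at 10 µM or 1 µM. Activity relative to control is shown as a heat map across the panel.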

[4] = Stability in mouse liver microsomes assessed as compound turnover rate measured after 30 mins; assay type: ADME, Microsome; details: read-out: Drug metabolism
Summary of the method: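 In vitro incubation of compound with liver microsomes: human (HLM) for 40 min, mouse (MLM) for 30 min. Reported as % turnover of parent compound.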

[5] = target: Mitogen-activated protein kinase 3 (Homo sapiens) (UniProt P27361); test: Inhibition of ERK1 (unknown origin) at 10 uM relative to control; summary of the method: as §1
[6] = target: 3-phosphoinositide-dependent protein kinase 1 (Homo sapiens) (UniProt O15530); test: Inhibition of PDK1 (unknown origin) at 10 uM relative to control
3-phosphoinositide-dependent protein kinase 1 (Homo sapiens), sequence (O15530 whole entry, looked up): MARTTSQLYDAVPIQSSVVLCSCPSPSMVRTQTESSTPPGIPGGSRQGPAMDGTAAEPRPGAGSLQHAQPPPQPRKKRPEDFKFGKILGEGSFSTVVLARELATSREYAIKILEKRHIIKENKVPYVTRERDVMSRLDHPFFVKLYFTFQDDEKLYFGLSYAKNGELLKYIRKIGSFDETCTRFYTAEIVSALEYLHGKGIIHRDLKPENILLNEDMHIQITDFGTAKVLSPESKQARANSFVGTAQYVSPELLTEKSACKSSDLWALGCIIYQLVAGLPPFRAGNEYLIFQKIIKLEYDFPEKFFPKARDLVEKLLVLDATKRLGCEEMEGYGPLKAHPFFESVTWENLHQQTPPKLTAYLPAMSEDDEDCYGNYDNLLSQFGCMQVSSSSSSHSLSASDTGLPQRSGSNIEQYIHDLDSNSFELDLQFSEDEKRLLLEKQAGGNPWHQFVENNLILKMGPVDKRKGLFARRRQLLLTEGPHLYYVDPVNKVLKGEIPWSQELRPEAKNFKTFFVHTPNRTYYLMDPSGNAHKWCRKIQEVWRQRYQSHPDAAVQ

Homo sapiens [7] = species: Homo sapiens; test: Inhibition of VEGFR (unknown origin) at 10 uM relative to control
Summary of the method: (§3)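 Single-concentration screen across a panel of 59 protein kinases, with each compound tested at one fixed concentration. The read-out is residual kinase activity relative to control. Panel results are also condensed into a rescaled geometric mean (RGM) selectivity score.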

[8] = target: Serine/threonine-protein kinase PLK1 (Homo sapiens) (UniProt P53350); test: Inhibition of PLK1 (unknown origin) at 10 uM relative to control; summary of the method: as §2
Serine/threonine-protein kinase PLK1 (Homo sapiens), sequence (P53350 whole entry): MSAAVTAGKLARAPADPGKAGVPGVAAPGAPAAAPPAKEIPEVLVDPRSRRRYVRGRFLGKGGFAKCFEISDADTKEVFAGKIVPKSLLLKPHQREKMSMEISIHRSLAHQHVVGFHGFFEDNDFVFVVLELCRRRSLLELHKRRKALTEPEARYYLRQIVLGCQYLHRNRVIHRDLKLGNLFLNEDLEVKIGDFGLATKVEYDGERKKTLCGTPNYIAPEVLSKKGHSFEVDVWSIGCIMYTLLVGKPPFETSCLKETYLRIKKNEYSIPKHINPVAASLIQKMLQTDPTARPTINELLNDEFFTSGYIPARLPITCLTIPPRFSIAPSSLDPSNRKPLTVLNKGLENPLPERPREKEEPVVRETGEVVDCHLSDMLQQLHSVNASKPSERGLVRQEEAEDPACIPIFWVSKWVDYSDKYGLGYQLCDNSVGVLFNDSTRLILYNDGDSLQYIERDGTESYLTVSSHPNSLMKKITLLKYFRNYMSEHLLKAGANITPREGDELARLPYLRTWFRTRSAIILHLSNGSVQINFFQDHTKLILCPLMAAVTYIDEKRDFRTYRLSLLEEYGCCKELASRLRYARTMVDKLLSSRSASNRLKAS

[9] = target: Ribosomal protein S6 kinase beta-1 (Homo sapiens) (UniProt P23443); test: Inhibition of S6K1 (unknown origin) at 10 uM relative to control; summary of the method: as §3
Ribosomal protein S6 kinase beta-1 (Homo sapiens), sequence (P23443 whole entry, looked up): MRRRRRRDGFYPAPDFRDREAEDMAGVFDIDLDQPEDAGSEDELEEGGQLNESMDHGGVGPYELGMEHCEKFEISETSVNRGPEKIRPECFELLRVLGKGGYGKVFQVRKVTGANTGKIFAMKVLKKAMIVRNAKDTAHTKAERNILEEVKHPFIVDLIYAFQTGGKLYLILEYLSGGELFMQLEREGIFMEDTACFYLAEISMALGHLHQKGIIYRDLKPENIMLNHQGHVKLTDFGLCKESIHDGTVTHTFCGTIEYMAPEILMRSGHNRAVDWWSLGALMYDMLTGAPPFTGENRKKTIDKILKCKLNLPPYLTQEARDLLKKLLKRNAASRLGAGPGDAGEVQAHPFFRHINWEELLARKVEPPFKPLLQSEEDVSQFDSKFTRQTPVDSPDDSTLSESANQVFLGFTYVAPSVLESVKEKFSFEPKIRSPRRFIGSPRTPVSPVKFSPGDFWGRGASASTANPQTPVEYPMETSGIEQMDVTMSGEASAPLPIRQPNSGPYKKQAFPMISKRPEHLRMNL

[10] = target: Serine/threonine-protein kinase 26 (Homo sapiens) (UniProt Q9P289); test: Inhibition of MST4 (unknown origin) at 10 uM relative to control; summary of the method: as §2
[11] = target: Serine/threonine-protein kinase pim-1 (Homo sapiens) (UniProt P11309); test: Inhibition of PIM1 (unknown origin) at 10 uM relative to control; summary of the method: as §2
Serine/threonine-protein kinase pim-1 (Homo sapiens), sequence (P11309 whole entry, looked up): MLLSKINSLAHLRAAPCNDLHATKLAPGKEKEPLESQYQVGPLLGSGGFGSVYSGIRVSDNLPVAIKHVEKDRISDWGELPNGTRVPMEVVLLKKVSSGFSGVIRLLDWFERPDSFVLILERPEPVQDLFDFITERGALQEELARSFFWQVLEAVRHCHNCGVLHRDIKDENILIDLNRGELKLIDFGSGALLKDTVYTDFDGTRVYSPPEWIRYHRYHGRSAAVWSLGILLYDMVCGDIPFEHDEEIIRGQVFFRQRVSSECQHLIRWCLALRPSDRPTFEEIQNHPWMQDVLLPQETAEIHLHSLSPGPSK

[12] = target: Serine/threonine-protein kinase PAK 4 (Homo sapiens) (UniProt O96013); test: Inhibition of PAK4 (unknown origin) at 10 uM relative to control; summary of the method: as §2
Serine/threonine-protein kinase PAK 4 (Homo sapiens), sequence (O96013 whole entry, looked up): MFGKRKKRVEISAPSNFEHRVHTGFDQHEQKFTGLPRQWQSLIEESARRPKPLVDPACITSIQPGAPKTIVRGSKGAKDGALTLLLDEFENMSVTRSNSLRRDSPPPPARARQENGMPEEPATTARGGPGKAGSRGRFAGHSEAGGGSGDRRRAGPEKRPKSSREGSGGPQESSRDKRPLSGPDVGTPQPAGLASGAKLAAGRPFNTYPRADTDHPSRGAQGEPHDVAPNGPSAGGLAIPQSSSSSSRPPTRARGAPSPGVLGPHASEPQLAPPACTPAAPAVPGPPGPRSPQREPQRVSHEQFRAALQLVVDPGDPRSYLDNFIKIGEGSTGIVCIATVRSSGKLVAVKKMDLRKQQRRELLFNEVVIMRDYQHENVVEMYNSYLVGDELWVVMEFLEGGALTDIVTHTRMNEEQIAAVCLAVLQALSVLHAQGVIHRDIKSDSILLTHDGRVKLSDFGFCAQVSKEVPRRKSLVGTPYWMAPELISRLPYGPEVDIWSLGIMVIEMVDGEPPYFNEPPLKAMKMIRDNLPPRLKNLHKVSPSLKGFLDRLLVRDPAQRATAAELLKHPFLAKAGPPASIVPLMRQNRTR

[13] = target: Fibroblast growth factor receptor 1 (Homo sapiens) (UniProt P11362); test: Inhibition of FGFR1 (unknown origin) at 10 uM relative to control; summary of the method: as §1
Fibroblast growth factor receptor 1 (Homo sapiens), sequence (P11362 22-822 limits assumed): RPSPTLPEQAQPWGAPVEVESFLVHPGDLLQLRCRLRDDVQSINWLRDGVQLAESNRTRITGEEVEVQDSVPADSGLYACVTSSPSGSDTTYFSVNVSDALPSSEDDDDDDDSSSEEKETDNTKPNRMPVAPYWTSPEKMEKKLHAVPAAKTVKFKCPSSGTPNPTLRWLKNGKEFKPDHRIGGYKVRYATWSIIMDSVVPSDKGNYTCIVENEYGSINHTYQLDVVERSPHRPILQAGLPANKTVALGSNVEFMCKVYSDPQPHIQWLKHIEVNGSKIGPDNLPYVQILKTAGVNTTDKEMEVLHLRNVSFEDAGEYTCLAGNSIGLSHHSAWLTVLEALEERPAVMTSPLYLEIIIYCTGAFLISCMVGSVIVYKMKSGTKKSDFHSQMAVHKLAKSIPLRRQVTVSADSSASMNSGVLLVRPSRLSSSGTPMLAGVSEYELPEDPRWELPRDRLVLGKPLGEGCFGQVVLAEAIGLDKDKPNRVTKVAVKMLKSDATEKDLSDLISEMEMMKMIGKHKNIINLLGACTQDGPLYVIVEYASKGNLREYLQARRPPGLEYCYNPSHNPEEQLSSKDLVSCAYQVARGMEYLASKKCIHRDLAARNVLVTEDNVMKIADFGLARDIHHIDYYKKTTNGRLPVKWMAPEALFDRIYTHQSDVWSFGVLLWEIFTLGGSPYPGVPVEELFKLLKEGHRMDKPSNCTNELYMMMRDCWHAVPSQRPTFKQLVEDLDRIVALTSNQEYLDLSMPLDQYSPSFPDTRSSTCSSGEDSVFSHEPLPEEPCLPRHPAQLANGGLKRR

[14] = target: Glycogen synthase kinase-3 beta (Homo sapiens) (UniProt P49841); test: Inhibition of GSK3b (unknown origin) at 10 uM relative to control; summary of the method: as §1
[15] = target: Mitogen-activated protein kinase 9 (Homo sapiens) (UniProt P45984); test: Inhibition of JNK2 (unknown origin) at 10 uM relative to control; summary of the method: as §1
[16] = target: Tyrosine-protein kinase Yes (Homo sapiens) (UniProt P07947); test: Inhibition of YES1 (unknown origin) at 10 uM relative to control; summary of the method: as §3
[17] = target: Mitogen-activated protein kinase 14 (Homo sapiens) (UniProt Q16539); test: Inhibition of p38a MAPK (unknown origin) at 10 uM relative to control; summary of the method: as §3
[18] = target: Serine/threonine-protein kinase N2 (Homo sapiens) (UniProt Q16513); test: Inhibition of PRK2 (unknown origin) at 10 uM relative to control; summary of the method: as §2
Serine/threonine-protein kinase N2 (Homo sapiens), sequence (Q16513 whole entry, looked up): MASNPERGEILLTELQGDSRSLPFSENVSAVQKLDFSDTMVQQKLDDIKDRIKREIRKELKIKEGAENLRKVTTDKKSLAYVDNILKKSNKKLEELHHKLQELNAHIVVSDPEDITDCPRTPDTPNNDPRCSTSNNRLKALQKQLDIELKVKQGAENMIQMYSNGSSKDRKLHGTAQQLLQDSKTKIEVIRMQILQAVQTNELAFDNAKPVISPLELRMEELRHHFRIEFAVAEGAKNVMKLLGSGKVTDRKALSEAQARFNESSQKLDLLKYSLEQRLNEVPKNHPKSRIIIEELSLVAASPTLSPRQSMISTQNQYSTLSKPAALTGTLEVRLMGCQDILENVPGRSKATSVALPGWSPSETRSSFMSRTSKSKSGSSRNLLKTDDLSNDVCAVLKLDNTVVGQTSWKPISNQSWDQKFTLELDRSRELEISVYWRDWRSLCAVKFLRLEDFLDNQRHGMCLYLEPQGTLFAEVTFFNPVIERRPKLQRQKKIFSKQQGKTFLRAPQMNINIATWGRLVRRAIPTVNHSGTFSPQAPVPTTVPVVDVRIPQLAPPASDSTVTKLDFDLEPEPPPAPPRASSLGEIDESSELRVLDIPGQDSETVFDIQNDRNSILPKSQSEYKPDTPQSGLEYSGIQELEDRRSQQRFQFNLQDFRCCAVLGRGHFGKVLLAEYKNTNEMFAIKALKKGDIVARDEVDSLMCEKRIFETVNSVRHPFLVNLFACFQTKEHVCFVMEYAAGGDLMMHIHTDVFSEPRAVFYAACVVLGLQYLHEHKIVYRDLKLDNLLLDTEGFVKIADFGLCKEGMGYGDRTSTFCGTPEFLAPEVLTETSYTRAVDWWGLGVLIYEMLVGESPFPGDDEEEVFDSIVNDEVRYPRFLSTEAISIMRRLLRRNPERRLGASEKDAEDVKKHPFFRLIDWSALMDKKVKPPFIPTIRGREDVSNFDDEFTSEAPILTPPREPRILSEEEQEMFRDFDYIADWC

[19] = target: Calcium/calmodulin-dependent protein kinase type 1 (Homo sapiens) (UniProt Q14012); test: Inhibition of CAMK1 (unknown origin) at 10 uM relative to control; summary of the method: as §1
Homo sapiens [20] = species: Homo sapiens; test: Inhibition of PKA (unknown origin) at 10 uM relative to control; summary of the method: as §2
[21] = target: Aurora kinase B (Homo sapiens) (UniProt Q96GD4); test: Inhibition of Aurora B (unknown origin) at 10 uM relative to control; summary of the method: as §1

Tyrosine-protein kinase Lck (Homo sapiens), sequence (P06239 2-509 limits assumed): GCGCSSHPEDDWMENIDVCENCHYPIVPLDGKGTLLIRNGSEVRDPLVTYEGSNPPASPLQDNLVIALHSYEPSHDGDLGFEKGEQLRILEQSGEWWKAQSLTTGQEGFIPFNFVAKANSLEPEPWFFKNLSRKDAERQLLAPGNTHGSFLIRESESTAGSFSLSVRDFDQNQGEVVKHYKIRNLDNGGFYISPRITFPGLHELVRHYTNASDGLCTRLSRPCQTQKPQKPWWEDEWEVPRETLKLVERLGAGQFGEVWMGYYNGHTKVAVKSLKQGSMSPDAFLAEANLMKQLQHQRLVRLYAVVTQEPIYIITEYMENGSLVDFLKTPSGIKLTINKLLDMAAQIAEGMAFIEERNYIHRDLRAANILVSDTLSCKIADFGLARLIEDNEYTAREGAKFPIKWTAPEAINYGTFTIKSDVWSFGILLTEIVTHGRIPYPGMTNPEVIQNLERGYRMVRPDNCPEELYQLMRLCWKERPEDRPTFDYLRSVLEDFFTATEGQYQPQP

For `Cc1n[nH]c2ccnc(NC3CCCCC3)c12`, the inhibition [1] was 13%, the inhibition [2] was 29% and the inhibition [3] was 3%. It also gave a metabolised at 0.5 h [4] of 13%, an inhibition [5] of 40% and an inhibition [6] of 13%. The inhibition (Homo sapiens [7]) was 43%, the inhibition [8] was 34% and the inhibition [9] was 28%. For the same molecule, the inhibition [10] was 51%, the inhibition [11] was 66% and the inhibition [12] was 40%. The inhibition [13] was 69%, the inhibition [14] was 23% and the inhibition [15] was 41%. The inhibition [16] was 30%, the inhibition [17] was 9% and the inhibition [18] was 63%. For the same molecule, the inhibition [19] was 13%, the inhibition (Homo sapiens [20]) was 49% and the inhibition [21] was 80%.

`Cc1n[nH]c2ccnc(Nc3ccc4ncsc4c3)c12` showed an inhibition [1] of 8%, an inhibition [3] of 10% and an inhibition [9] of 19%. The inhibition [15] was 49% and the inhibition [17] was 0%.

For `Cc1n[nH]c2ccnc(Nc3ccccc3F)c12`, the inhibition [1] was 22%, the inhibition [2] was 49% and the inhibition [3] was 11%. For the same molecule, the inhibition [5] was 69%, the inhibition [6] was 25% and the inhibition (Homo sapiens [7]) was 67%. The inhibition [8] was 72%, the inhibition [9] was 36% and the inhibition [10] was 28%. The inhibition [11] was 67%, the inhibition [12] was 44% and the inhibition [13] was 66%. For the same molecule, the inhibition [14] was 53%, the inhibition [15] was 54% and the inhibition [16] was 26%. For the same molecule, the inhibition [17] was 10%, the inhibition [18] was 50% and the inhibition [19] was 23%. It also gave an inhibition (Homo sapiens [20]) of 9% and an inhibition [21] of 80%.

In the case of `CC(C)n1cc(-c2n[nH]c3ccnc(OC4CCOCC4)c23)cn1`, the metabolised at 0.5 h [4] is reported as 20%.

In the case of `Cc1n[nH]c2ccnc(OC3CCCCC3)c12`, the inhibition [1] is reported as 47%, the inhibition [2] is reported as 35% and the inhibition [3] is reported as 7%. It also gave a metabolised at 0.5 h [4] of 37%, an inhibition [5] of 48% and an inhibition [6] of 34%. For the same molecule, the inhibition (Homo sapiens [7]) was 76%, the inhibition [8] was 53% and the inhibition [9] was 78%. For the same molecule, the inhibition [10] was 48%, the inhibition [11] was 60% and the inhibition [12] was 85%. The inhibition [13] was 84%, the inhibition [14] was 73% and the inhibition [15] was 66%. For the same molecule, the inhibition [16] was 44%, the inhibition [17] was 0% and the inhibition [18] was 92%. The inhibition [19] was 41%, the inhibition (Homo sapiens [20]) was 93% and the inhibition [21] was 88%.

Work on `c1cc(-c2n[nH]c3ccnc(OC4CCOCC4)c23)cc(N2CCOCC2)n1` yielded a metabolised at 0.5 h [4] of 19%.
